species: Mus musculus; experiment: Uptake Ratio of Tumor/blood (each in % ID/g) in B16/F1 Murine Melanoma-Bearing C57 Mice at 4 h; assay type: functional, organism-based; conditions: not given
In short: (§1)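 C57 BL/6 female mice (7–8 weeks) carried B16/F1 tumours from 1×10^6 cells given s.c. in the right flank; tumours were ~500 mg at 9–10 days. Each mouse received […] of HPLC-purified, neutralized 111In-DOTA peptide via the tail vein. Mice were killed at 0.5, 2, 4 or 24 h pi. Tissues were weighed and γ-counted, expressed as % ID/g; ratios were tumor/tissue % ID/g.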

Row | Substance | Uptake ratio
1 | DOTA-ReCCEHdFRWCKPV-NH2 | 490

species: Mus musculus; experiment: Uptake Ratio of Tumor/muscle (each in % ID/g) in B16/F1 Murine Melanoma-Bearing C57 Mice at 4 h; assay type: functional, organism-based; conditions: Muscle tissue
In short: (§2)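 Female C57 BL/6 mice, 7–8 weeks old, carried subcutaneous right-flank B16/F1 tumors from 1×10^6 cells and were used 9–10 days later at ~500 mg tumor weight. Each received […] of HPLC-purified, pH-neutralized ¹¹¹In-DOTA peptide by tail vein. Tumor and organs were excised at the stated time, weighed and γ-counted. Each tissue was taken as % ID/g, and tumor/normal-tissue ratios were formed from these values.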

Row | Substance | Uptake ratio
2 | DOTA-ReCCEHdFRWCKPV-NH2 | 159

species: Mus musculus; experiment: Uptake Ratio of Tumor/liver (each in % ID/g) in B16/F1 Murine Melanoma-Bearing C57 Mice at 4 h; assay type: functional, organism-based; conditions: not given; in short: as §1

Row | Substance | Uptake ratio
3 | DOTA-ReCCEHdFRWCKPV-NH2 | 49.4

species: Mus musculus; experiment: Uptake Ratio of Tumor/lungs (each in % ID/g) in B16/F1 Murine Melanoma-Bearing C57 Mice at 24 h; assay type: functional, organism-based; conditions: not given; in short: as §2

Row | Substance | Uptake ratio
4 | DOTA-ReCCEHdFRWCKPV-NH2 | 169

species: Mus musculus; experiment: Radioactivity uptake in the pancreas was expressed as a percentage of the injected radioactive dose per gram of tissue (% ID/g) in B16/F1 Murine Melanoma-Bearing C57 Mice at 2 h; assay type: functional, organism-based; conditions: not given; in short: as §1

Row | Substance | ID/g [%]
5 | DOTA-ReCCEHdFRWCKPV-NH2 | 0.048

species: Mus musculus; experiment: Radioactivity uptake in the blood was expressed as a percentage of the injected radioactive dose per gram of tissue (% ID/g) in B16/F1 Murine Melanoma-Bearing C57 Mice at 0.5 h; assay type: functional, organism-based; conditions: not given; in short: as §1

Row | Substance | ID/g [%]
6 | DOTA-ReCCEHdFRWCKPV-NH2 | 1.57

species: Mus musculus; experiment: Uptake Ratio of Tumor/blood (each in % ID/g) in B16/F1 Murine Melanoma-Bearing C57 Mice at 0.5 h; assay type: functional, organism-based; conditions: not given; in short: as §1

Row | Substance | Uptake ratio
7 | DOTA-ReCCEHdFRWCKPV-NH2 | 6.9

species: Mus musculus; experiment: Radioactivity uptake in the liver was expressed as a percentage of the injected radioactive dose per gram of tissue (% ID/g) in B16/F1 Murine Melanoma-Bearing C57 Mice at 24 h; assay type: functional, organism-based; conditions: not given; in short: as §1

Row | Substance | ID/g [%]
8 | DOTA-ReCCEHdFRWCKPV-NH2 | 0.16

species: Mus musculus; experiment: Uptake Ratio of Tumor/blood (each in % ID/g) in B16/F1 Murine Melanoma-Bearing C57 Mice at 24 h; assay type: functional, organism-based; conditions: not given; in short: as §1

Row | Substance | Uptake ratio
9 | DOTA-ReCCEHdFRWCKPV-NH2 | 601

species: Mus musculus; experiment: Uptake Ratio of Tumor/lungs (each in % ID/g) in B16/F1 Murine Melanoma-Bearing C57 Mice at 4 h; assay type: functional, organism-based; conditions: not given; in short: as §2

Row | Substance | Uptake ratio
10 | DOTA-ReCCEHdFRWCKPV-NH2 | 100

species: Mus musculus; experiment: Radioactivity uptake in the liver was expressed as a percentage of the injected radioactive dose per gram of tissue (% ID/g) in B16/F1 Murine Melanoma-Bearing C57 Mice at 0.5 h; assay type: functional, organism-based; conditions: not given; in short: as §1

Row | Substance | ID/g [%]
11 | DOTA-ReCCEHdFRWCKPV-NH2 | 0.59

species: Mus musculus; experiment: Uptake Ratio of Tumor/kidneys (each in % ID/g) in B16/F1 Murine Melanoma-Bearing C57 Mice at 0.5 h; assay type: functional, organism-based; conditions: Kidney; in short: as §1

Row | Substance | Uptake ratio
12 | DOTA-ReCCEHdFRWCKPV-NH2 | 0.85

species: Mus musculus; experiment: Radioactivity uptake in the kidneys was expressed as a percentage of the injected radioactive dose per gram of tissue (% ID/g) in B16/F1 Murine Melanoma-Bearing C57 Mice at 0.5 h; assay type: functional, organism-based; conditions: Kidney; in short: as §1

Row | Substance | ID/g [%]
13 | DOTA-ReCCEHdFRWCKPV-NH2 | 13

species: Mus musculus; experiment: Radioactivity uptake in the liver was expressed as a percentage of the injected radioactive dose per gram of tissue (% ID/g) in B16/F1 Murine Melanoma-Bearing C57 Mice at 4 h; assay type: functional, organism-based; conditions: not given; in short: as §1

Row | Substance | ID/g [%]
14 | DOTA-ReCCEHdFRWCKPV-NH2 | 0.2

species: Mus musculus; experiment: Uptake Ratio of Tumor/kidneys (each in % ID/g) in B16/F1 Murine Melanoma-Bearing C57 Mice at 24 h; assay type: functional, organism-based; conditions: Kidney; in short: as §1

Row | Substance | Uptake ratio
15 | DOTA-ReCCEHdFRWCKPV-NH2 | 0.88

species: Mus musculus; experiment: Radioactivity uptake in the heart was expressed as a percentage of the injected radioactive dose per gram of tissue (% ID/g) in B16/F1 Murine Melanoma-Bearing C57 Mice at 4 h; assay type: functional, organism-based; conditions: not given; in short: as §1

Row | Substance | ID/g [%]
16 | DOTA-ReCCEHdFRWCKPV-NH2 | 0.12

species: Mus musculus; experiment: Uptake Ratio of Tumor/kidneys (each in % ID/g) in B16/F1 Murine Melanoma-Bearing C57 Mice at 4 h; assay type: functional, organism-based; conditions: Kidney; in short: as §1

Row | Substance | Uptake ratio
17 | DOTA-ReCCEHdFRWCKPV-NH2 | 1.1

species: Mus musculus; experiment: Radioactivity uptake in the lungs was expressed as a percentage of the injected radioactive dose per gram of tissue (% ID/g) in B16/F1 Murine Melanoma-Bearing C57 Mice at 2 h; assay type: functional, organism-based; conditions: Lung; in short: as §1

Row | Substance | ID/g [%]
18 | DOTA-ReCCEHdFRWCKPV-NH2 | 0.18

species: Mus musculus; experiment: Uptake Ratio of Tumor/muscle (each in % ID/g) in B16/F1 Murine Melanoma-Bearing C57 Mice at 24 h; assay type: functional, organism-based; conditions: Muscle tissue; in short: as §2

Row | Substance | Uptake ratio
19 | DOTA-ReCCEHdFRWCKPV-NH2 | 173

species: Mus musculus; experiment: Uptake Ratio of Tumor/kidneys (each in % ID/g) in B16/F1 Murine Melanoma-Bearing C57 Mice at 2 h; assay type: functional, organism-based; conditions: Kidney; in short: as §1

Row | Substance | Uptake ratio
20 | DOTA-ReCCEHdFRWCKPV-NH2 | 1.3

species: Mus musculus; experiment: Radioactivity uptake in the blood was expressed as a percentage of the injected radioactive dose per gram of tissue (% ID/g) in B16/F1 Murine Melanoma-Bearing C57 Mice at 2 h; assay type: functional, organism-based; conditions: not given; in short: as §1

Row | Substance | ID/g [%]
21 | DOTA-ReCCEHdFRWCKPV-NH2 | 0.065

species: Mus musculus; experiment: Radioactivity uptake in the heart was expressed as a percentage of the injected radioactive dose per gram of tissue (% ID/g) in B16/F1 Murine Melanoma-Bearing C57 Mice at 0.5 h; assay type: functional, organism-based; conditions: not given; in short: as §1

Row | Substance | ID/g [%]
22 | DOTA-ReCCEHdFRWCKPV-NH2 | 0.72

species: Mus musculus; experiment: Uptake Ratio of Tumor/liver (each in % ID/g) in B16/F1 Murine Melanoma-Bearing C57 Mice at 0.5 h; assay type: functional, organism-based; conditions: not given; in short: as §1

Row | Substance | Uptake ratio
23 | DOTA-ReCCEHdFRWCKPV-NH2 | 18.4

species: Mus musculus; experiment: Uptake Ratio of Tumor/blood (each in % ID/g) in B16/F1 Murine Melanoma-Bearing C57 Mice at 2 h; assay type: functional, organism-based; conditions: not given; in short: as §1

Row | Substance | Uptake ratio
24 | DOTA-ReCCEHdFRWCKPV-NH2 | 196

species: Mus musculus; experiment: Radioactivity uptake in the spleen was expressed as a percentage of the injected radioactive dose per gram of tissue (% ID/g) in B16/F1 Murine Melanoma-Bearing C57 Mice at 0.5 h; assay type: functional, organism-based; conditions: not given; in short: as §1

Row | Substance | ID/g [%]
25 | DOTA-ReCCEHdFRWCKPV-NH2 | 0.59

species: Mus musculus; experiment: Uptake Ratio of Tumor/liver (each in % ID/g) in B16/F1 Murine Melanoma-Bearing C57 Mice at 24 h; assay type: functional, organism-based; conditions: not given; in short: as §1

Row | Substance | Uptake ratio
26 | DOTA-ReCCEHdFRWCKPV-NH2 | 32.7

species: Mus musculus; experiment: Radioactivity uptake in the muscle was expressed as a percentage of the injected radioactive dose per gram of tissue (% ID/g) in B16/F1 Murine Melanoma-Bearing C57 Mice at 4 h; assay type: functional, organism-based; conditions: not given; in short: as §1

Row | Substance | ID/g [%]
27 | DOTA-ReCCEHdFRWCKPV-NH2 | 0.093

species: Mus musculus; experiment: Uptake Ratio of Tumor/muscle (each in % ID/g) in B16/F1 Murine Melanoma-Bearing C57 Mice at 0.5 h; assay type: functional, organism-based; conditions: Muscle tissue; in short: as §2

Row | Substance | Uptake ratio
28 | DOTA-ReCCEHdFRWCKPV-NH2 | 27.8

species: Mus musculus; experiment: Radioactivity uptake in the pancreas was expressed as a percentage of the injected radioactive dose per gram of tissue (% ID/g) in B16/F1 Murine Melanoma-Bearing C57 Mice at 0.5 h; assay type: functional, organism-based; conditions: not given; in short: as §1

Row | Substance | ID/g [%]
29 | DOTA-ReCCEHdFRWCKPV-NH2 | 0.62

species: Mus musculus; experiment: Radioactivity uptake in the muscle was expressed as a percentage of the injected radioactive dose per gram of tissue (% ID/g) in B16/F1 Murine Melanoma-Bearing C57 Mice at 2 h; assay type: functional, organism-based; conditions: not given; in short: as §1

Row | Substance | ID/g [%]
30 | DOTA-ReCCEHdFRWCKPV-NH2 | 0.047

species: Mus musculus; experiment: Radioactivity uptake in the lungs was expressed as a percentage of the injected radioactive dose per gram of tissue (% ID/g) in B16/F1 Murine Melanoma-Bearing C57 Mice at 0.5 h; assay type: functional, organism-based; conditions: Lung; in short: as §1

Row | Substance | ID/g [%]
31 | DOTA-ReCCEHdFRWCKPV-NH2 | 1.7

species: Mus musculus; experiment: Radioactivity uptake in the heart was expressed as a percentage of the injected radioactive dose per gram of tissue (% ID/g) in B16/F1 Murine Melanoma-Bearing C57 Mice at 24 h; assay type: functional, organism-based; conditions: not given; in short: as §1

Row | Substance | ID/g [%]
32 | DOTA-ReCCEHdFRWCKPV-NH2 | 0.13

species: Mus musculus; experiment: Radioactivity uptake in the muscle was expressed as a percentage of the injected radioactive dose per gram of tissue (% ID/g) in B16/F1 Murine Melanoma-Bearing C57 Mice at 24 h; assay type: functional, organism-based; conditions: not given; in short: as §1

Row | Substance | ID/g [%]
33 | DOTA-ReCCEHdFRWCKPV-NH2 | 0.031

species: Mus musculus; experiment: Radioactivity uptake in the lungs was expressed as a percentage of the injected radioactive dose per gram of tissue (% ID/g) in B16/F1 Murine Melanoma-Bearing C57 Mice at 24 h; assay type: functional, organism-based; conditions: Lung; in short: as §1

Row | Substance | ID/g [%]
34 | DOTA-ReCCEHdFRWCKPV-NH2 | 0.06

From ChEMBL document CHEMBL1135742, “Modification of the structure of a metallopeptide: synthesis and biological evaluation of (111)In-labeled DOTA-conjugated rhenium-cyclized alpha-MSH analogues” (J Med Chem, 2002)
